Like-named read-outs stand apart in the source and are kept apart here.
Assays:
PKCβ1 = PKCβ1 (Homo sapiens, UniProt P05771); assay: In vitro PKC inhibition assay; type: biochemical; conditions: read-out: IC50 PKCβ1; purified human recombinant PKCβ1, 30 min, room temperature
In short: (§1)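 Purified human recombinant PKC isoforms incubated at room temperature with ATP and isoform-specific substrates (25 to 400 nM) plus increasing concentrations of test compound (C8–C18 alkyl benzyl quaternary ammonium class). TR-FRET detection (LANCE or HTRF). Percent inhibition of control activity; IC50 and Hill coefficient from nonlinear Hill-equation fits of mean replicate values.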

PKCβ2 = PKCβ2 (Homo sapiens, UniProt P05771); assay: In vitro PKC inhibition assay; type: biochemical; conditions: read-out: IC50 PKCβ2; purified human recombinant PKCβ2, 15 min, room temperature
Chain of PKCβ2 (P05771 1-673 isoform P05771-2): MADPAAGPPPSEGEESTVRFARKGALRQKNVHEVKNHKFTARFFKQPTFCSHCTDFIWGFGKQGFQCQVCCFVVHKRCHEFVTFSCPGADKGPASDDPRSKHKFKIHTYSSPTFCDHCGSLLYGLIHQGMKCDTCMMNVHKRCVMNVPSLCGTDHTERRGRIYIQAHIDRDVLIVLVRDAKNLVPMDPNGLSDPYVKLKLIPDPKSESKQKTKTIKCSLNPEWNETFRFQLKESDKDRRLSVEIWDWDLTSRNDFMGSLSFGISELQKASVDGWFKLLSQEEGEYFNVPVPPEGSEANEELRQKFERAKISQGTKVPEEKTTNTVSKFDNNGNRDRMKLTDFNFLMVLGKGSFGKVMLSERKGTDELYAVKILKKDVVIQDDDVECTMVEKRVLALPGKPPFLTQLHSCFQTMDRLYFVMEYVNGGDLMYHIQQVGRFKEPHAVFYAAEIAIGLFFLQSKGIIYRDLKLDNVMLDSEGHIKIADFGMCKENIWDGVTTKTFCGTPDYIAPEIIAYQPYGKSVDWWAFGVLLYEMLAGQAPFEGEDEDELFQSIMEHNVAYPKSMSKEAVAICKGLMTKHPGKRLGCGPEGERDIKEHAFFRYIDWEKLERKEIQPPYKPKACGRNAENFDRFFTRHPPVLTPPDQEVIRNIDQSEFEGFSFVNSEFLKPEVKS
In short: as §1

PKCδ = PKCδ (Homo sapiens, UniProt Q05655); assay: In vitro PKC inhibition assay; type: biochemical; conditions: read-out: IC50 PKCδ; purified human recombinant PKCδ, 30 min, room temperature
Chain of PKCδ (Q05655 whole entry): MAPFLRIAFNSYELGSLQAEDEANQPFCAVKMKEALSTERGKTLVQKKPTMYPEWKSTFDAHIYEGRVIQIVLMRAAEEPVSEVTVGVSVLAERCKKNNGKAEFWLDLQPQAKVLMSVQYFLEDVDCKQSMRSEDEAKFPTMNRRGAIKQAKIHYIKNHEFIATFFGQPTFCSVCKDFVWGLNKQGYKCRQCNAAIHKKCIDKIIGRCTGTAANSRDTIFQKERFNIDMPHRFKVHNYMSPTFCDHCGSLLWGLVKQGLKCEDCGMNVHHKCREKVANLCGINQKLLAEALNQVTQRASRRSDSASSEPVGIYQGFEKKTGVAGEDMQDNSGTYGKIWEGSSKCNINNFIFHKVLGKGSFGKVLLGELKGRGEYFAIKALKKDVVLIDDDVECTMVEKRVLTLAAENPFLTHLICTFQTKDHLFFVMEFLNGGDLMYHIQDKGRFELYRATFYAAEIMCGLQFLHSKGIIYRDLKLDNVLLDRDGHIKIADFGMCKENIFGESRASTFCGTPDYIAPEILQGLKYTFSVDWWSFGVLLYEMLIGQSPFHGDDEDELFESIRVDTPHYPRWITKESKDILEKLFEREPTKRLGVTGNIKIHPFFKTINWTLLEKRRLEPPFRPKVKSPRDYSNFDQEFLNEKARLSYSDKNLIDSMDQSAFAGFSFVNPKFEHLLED
In short: as §1

PKCα = PKCα (Homo sapiens, UniProt P17252); assay: In vitro PKC inhibition assay; type: biochemical; conditions: read-out: IC50 PKCα; purified human recombinant PKCα, 15 min, room temperature
In short: as §1

PBMCs (LPS) = assay: Marker secretion inhibition in LPS-stimulated PBMCs; type: cell-based; conditions: Homo sapiens, PBMC
In short: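 PBMCs were Ficoll-isolated from one donor's blood and cultured in RPMI 1640 with 10% heat-inactivated FBS, 2 mM glutamine and pen/strep at 37 °C, 5% CO2. Test compound was given in a 30-min preincubation, then in fresh medium with LPS for 24 h. IL-6, IL-8 and IL-12 in supernatant were measured by flow-cytometric bead array. Results are % inhibition versus stimulated cells, mean ± SEM of triplicates.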

Chain of PKCβ1 (P05771 whole entry, canonical isoform): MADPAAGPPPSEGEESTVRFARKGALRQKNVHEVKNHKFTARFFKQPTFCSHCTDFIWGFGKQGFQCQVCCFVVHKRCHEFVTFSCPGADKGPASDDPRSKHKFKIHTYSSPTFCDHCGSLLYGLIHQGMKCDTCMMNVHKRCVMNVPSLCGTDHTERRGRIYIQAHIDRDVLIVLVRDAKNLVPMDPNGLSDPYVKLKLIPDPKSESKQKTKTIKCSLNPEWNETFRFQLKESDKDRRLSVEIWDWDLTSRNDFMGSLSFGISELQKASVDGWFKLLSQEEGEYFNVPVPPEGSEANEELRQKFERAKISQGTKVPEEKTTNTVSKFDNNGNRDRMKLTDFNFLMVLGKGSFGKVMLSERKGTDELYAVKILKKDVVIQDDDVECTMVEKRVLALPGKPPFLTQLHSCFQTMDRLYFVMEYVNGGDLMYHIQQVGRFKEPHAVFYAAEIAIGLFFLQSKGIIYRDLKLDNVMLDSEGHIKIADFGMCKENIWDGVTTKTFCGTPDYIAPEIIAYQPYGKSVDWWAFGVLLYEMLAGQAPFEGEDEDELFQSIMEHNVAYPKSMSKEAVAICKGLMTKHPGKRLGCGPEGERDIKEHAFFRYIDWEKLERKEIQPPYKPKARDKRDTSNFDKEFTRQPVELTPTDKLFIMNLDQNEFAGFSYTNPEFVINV

Row | Compound | IC50 (PKCβ1) | IC50 (PKCβ2) | IC50 (PKCδ) | IC50 (PKCα) | inhibition at 0.1 µM (PBMCs (LPS); read-out: % of marker secretion inhibition, IL6) | inhibition at 0.1 µM (PBMCs (LPS); read-out: % of marker secretion inhibition, IL8) | inhibition at 0.1 µM (PBMCs (LPS); read-out: % of marker secretion inhibition, IL12) | inhibition at 0.1 µM (PBMCs (LPS); read-out: % of marker secretion inhibition, TNFα)
1 | CCCCCCCCCCCCCC[N+](C)(C)Cc1ccccc1 [C14] | 10.1 µM | 14.1 µM | > 109 µM | 5.4 µM |  |  |  | 
2 | C[C@@H]1C[C@H]2[C@@H]3CCC4=CC(=O)C=C[C@]4(C)[C@@]3(F)[C@@H](O)C[C@]2(C)[C@@]1(O)C(=O)CO [DXM, dexamethasone] |  |  |  |  | 72 ± 1% | 68 ± 2% | 97 ± 1% | 85 ± 1%
3 | CCCCCCCCCCCCCCCC[N+](C)(C)Cc1ccccc1 [C16 (CKC), cetalkonium chloride] | > 101 µM | > 101 µM |  |  |  |  |  | 
4 | CCCCCCCCCCCC[N+](C)(C)Cc1ccccc1 [C12] | 58.8 µM | 58.8 µM | > 118 µM | 22.6 µM |  |  |  | 
5 | CCCCCCCCCCCCCCCCCC[N+](C)(C)Cc1ccccc1 [C18] | 74.6 µM | 39.3 µM |  | 11.7 µM |  |  |  | 
6 | CCCCCCCCCC[N+](C)(C)Cc1ccccc1 [C10] | > 101 µM | > 101 µM | > 128 µM | > 128 µM |  |  |  | 
7 | CCCCCCCC[N+](C)(C)Cc1ccccc1 [C8] | > 101 µM | > 101 µM |  | > 141 µM |  |  |  | 
